The subject of one experiment is Aspergillus parasiticus. Description: Antimicrobial activity against Aspergillus parasiticus NCIM 904 after 72 hrs by serial dilution method. The following applies: NCIM 904, 72 h. It counts as functional. The gist of the method:
(§1)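 MIC by broth dilution in Sabouraud's dextrose broth, only for fungi sensitive in disc diffusion. Two-fold serial dilutions of compounds are made in 1 ml broth per tube, range 3.9 to 1000. Inoculated tubes are incubated at 27 °C for 72 h.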

In another experiment the test system is Bacillus subtilis. Description: Antimicrobial activity against Bacillus subtilis NCIM 2063 at 1000 ug/disk after 24 hrs by disk diffusion method. Type of experiment: functional. The following applies: NCIM 2063, 24 h, read-out: DIZ. The gist of the method: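 Disc diffusion on Mueller–Hinton agar. 100 µl of bacterial suspension at 10⁸ CFU/ml is spread on the plate. Discs carry test compounds at two loadings, dissolved in DMSO; DMSO alone serves as negative control. Ofloxacin disc is the positive reference. Plates are incubated at 37 °C for 24 h, and the inhibition zone diameter is measured.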

The subject of another experiment is Trichoderma viride. The experiment can be described thus: Antimicrobial activity against Trichoderma viride NCIM 1195 at 1000 ug/disk after 72 hrs by disk diffusion method. It counts as functional. The following applies: NCIM 1195, 72 h, read-out: DIZ. The gist of the method: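 Fungal disc diffusion. 100 µl of suspension at 10⁶ CFU/ml was spread on Sabouraud's dextrose agar. Discs carrying test compound in DMSO were applied, with a DMSO-only disc as negative control. Plates were incubated at 27 °C for 72 h, and the zone of inhibition diameter was measured.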

The test system of experiment [1] is Pseudomonas aeruginosa. The experiment can be described thus: Antimicrobial activity against Pseudomonas aeruginosa NCIM 2200 at 500 ug/disk after 24 hrs by disk diffusion method. It counts as functional. The following applies: for zone of inhibition at 500 µg/disc: NCIM 2200, 24 h, read-out: DIZ. An outline of the steps: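 Disc diffusion. 100 µl of bacterial suspension at 10⁸ CFU/ml was spread on Mueller–Hinton agar. Discs loaded with test compound dissolved in DMSO were placed on the lawn, with a DMSO-only disc as negative control. Plates were incubated at 37 °C for 24 h, and the inhibition zone diameter was measured.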

Experiment [2] has as its system Aspergillus fumigatus. Description: Antimicrobial activity against Aspergillus fumigatus NCIM 902 at 500 ug/disk after 72 hrs by disk diffusion method. It counts as functional. An outline of the steps:
(§2)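 Disc diffusion on Sabouraud's dextrose agar. 100 µl of fungal suspension at 10⁶ CFU/ml is spread on the plate. Discs carry test compounds at two loadings in DMSO; DMSO alone is the negative control. Clotrimazole disc is the positive reference. Plates are incubated at 27 °C for 72 h, and the zone of inhibition diameter is measured.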

In another experiment the test system is Salmonella typhimurium. The experiment can be described thus: Antimicrobial activity against Salmonella Typhimurium NCIM 2501 after 24 hrs by serial dilution method. It counts as functional, Salmonella enterica subsp. enterica serovar Typhimurium. The following applies: Salmonella enterica, NCIM 2501, 24 h.
In experiment [3] the test system is Aspergillus niger. The experiment can be described thus: Antimicrobial activity against Aspergillus niger NCIM 902 at 500 ug/disk after 72 hrs by disk diffusion method. Type of experiment: functional. The following applies: NCIM 1196, 72 h, in the assay text read “NCIM 1196” for “NCIM 902”, read-out: DIZ. An outline of the steps: as §2
Experiment [4] deals with Aspergillus niger. Description: Antimicrobial activity against Aspergillus niger NCIM 902 at 1000 ug/disk after 72 hrs by disk diffusion method. The following applies: NCIM 1196, 72 h, in the assay text read “NCIM 1196” for “NCIM 902”, read-out: DIZ. It counts as functional. An outline of the steps:
as §2

In another experiment the test system is Aspergillus flavus. Description: Antimicrobial activity against Aspergillus flavus NCIM 902 after 72 hrs by serial dilution method. Type of experiment: functional. The following applies: NCIM 535, 72 h, in the assay text read “NCIM 535” for “NCIM 902”. The gist of the method: as §1
The test system of another experiment is Proteus vulgaris. Description: Antimicrobial activity against Proteus vulgaris NCIM 2027 after 24 hrs by serial dilution method. The following applies: NCIM 2027, 24 h. Type of experiment: functional. The gist of the method:
(§3)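 Broth dilution MIC in nutrient broth, run only for organisms found sensitive in disc diffusion. Compounds are two-fold serially diluted in 1 ml sterile broth per tube, spanning 3.9 to 1000. Inoculated tubes are incubated at 37 °C for 24 h.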

Another experiment deals with Staphylococcus. Description: Antimicrobial activity against Staphylococcus albus NCIM 2178 after 24 hrs by serial dilution method. Type of experiment: functional. The following applies: NCIM 2178, 24 h.
For experiment [5], the system named is Penicillium chrysogenum. Description: Antimicrobial activity against Penicillium chrysogenum NCIM 707 at 1000 ug/disk after 72 hrs by disk diffusion method. Type of experiment: functional. The following applies: for zone of inhibition at 1000 µg/disc: NCIM 707, 72 h, read-out: DIZ. An outline of the steps:
as §2

In the next experiment the test system is Lipomyces lipofer. Description: Antimicrobial activity against Lipomyces lipofer NCIM 3252 after 72 hrs by serial dilution method. It counts as functional. The following applies: NCIM 3252, 72 h. An outline of the steps:
as §1

Experiment [6] has as its system Aspergillus fumigatus. Description: Antimicrobial activity against Aspergillus fumigatus NCIM 902 after 72 hrs by serial dilution method. The following applies: NCIM 902, 72 h. Type of experiment: functional. The gist of the method:
as §1

Experiment [7] concerns Rhodococcus corynebacterioides. Description: Antimicrobial activity against Corynebacterium rubrum NCIM 2252 after 24 hrs by serial dilution method. The following applies: Rhodococcoides corynebacterioides, NCIM 2252, 24 h. Type of experiment: functional. The gist of the method:
as §3

The test system of another experiment is Klebsiella aerogenes. Description: Antimicrobial activity against Klebsiella aerogenes NCIM 2239 after 24 hrs by serial dilution method. Type of experiment: functional. The following applies: NCIM 2239, 24 h. The gist of the method: as §3
The test system of experiment [8] is Aspergillus niger. The experiment can be described thus: Antimicrobial activity against Aspergillus niger NCIM 902 after 72 hrs by serial dilution method. It counts as functional. The following applies: NCIM 1196, 72 h, in the assay text read “NCIM 1196” for “NCIM 902”. An outline of the steps: as §1
The subject of the next experiment is Bacillus cereus. The experiment can be described thus: Antimicrobial activity against Bacillus cereus NCIM 2155 after 24 hrs by serial dilution method. It counts as functional. The following applies: NCIM 2155, 24 h. The gist of the method:
as §3

Experiment [9] has as its system Pseudomonas aeruginosa. The experiment can be described thus: Antimicrobial activity against Pseudomonas aeruginosa NCIM 2200 after 24 hrs by serial dilution method. The following applies: NCIM 2200, 24 h. It counts as functional. The gist of the method:
as §3

Experiment [10] deals with Penicillium chrysogenum. The experiment can be described thus: Antimicrobial activity against Penicillium chrysogenum NCIM 707 after 72 hrs by serial dilution method. Type of experiment: functional. The following applies: NCIM 707, 72 h. The gist of the method: as §1

Values after ≈ are worked out from the molar mass of the structure shown. Active and inactive are the calls of the source. The calls are words filed in the database; no cut-off is given here.

As for `O=C1CCCC2=C1C(c1cccc([N+](=O)[O-])c1)c1ccc3ccccc3c1N2` (stereo not given), the MIC stood at 15.6 µg/mL (≈ 42.1 µM) in the experiment with Aspergillus parasiticus; 62.5 µg/mL (≈ 169 µM) in the experiment with Salmonella typhimurium; 31.2 µg/mL (≈ 84.2 µM) with Aspergillus flavus; 125 µg/mL (≈ 337 µM) against Proteus vulgaris; 62.5 µg/mL (≈ 169 µM) against Staphylococcus; 62.5 µg/mL (≈ 169 µM) in the experiment on Lipomyces lipofer. For the same molecule, the MIC in the experiment with Aspergillus fumigatus [6] worked out at 125 µg/mL (≈ 337 µM); in [7], 125 µg/mL (≈ 337 µM); against Klebsiella aerogenes it was 125 µg/mL (≈ 337 µM); in the experiment on Aspergillus niger [8] it was 125 µg/mL (≈ 337 µM); in the experiment on Bacillus cereus it was 62.5 µg/mL (≈ 169 µM). For the same molecule, the zone of inhibition at 1000 µg/disc in the experiment on Bacillus subtilis was 12 mm; with Trichoderma viride it was 10 mm; with Aspergillus niger [4] it was 7 mm. For the same molecule, the “diameter of the inhibition zone (DIZ)” value in the experiment with Pseudomonas aeruginosa [1], in the experiment with Aspergillus fumigatus [2] and in the experiment on Penicillium chrysogenum [5] was “inactive” each time. For the same molecule, the zone of inhibition at 500 µg/disc in the experiment on Aspergillus niger [3] came to 7 mm.
As for `CC1(C)CC(=O)C2=C(C1)Nc1c(ccc3ccccc13)C2c1ccc(O)cc1` (stereo not given), the MIC in the experiment with Aspergillus parasiticus is 7.8 µg/mL (≈ 21.1 µM); with Pseudomonas aeruginosa [9], 62.5 µg/mL (≈ 169 µM); against Salmonella typhimurium, 31.2 µg/mL (≈ 84.4 µM); against Aspergillus flavus, 31.2 µg/mL (≈ 84.4 µM); against Proteus vulgaris, 125 µg/mL (≈ 338 µM); in the experiment with Staphylococcus it was 125 µg/mL (≈ 338 µM). Moreover, the MIC was found to be 62.5 µg/mL (≈ 169 µM) against Lipomyces lipofer; 62.5 µg/mL (≈ 169 µM) in experiment [7]; 31.2 µg/mL (≈ 84.4 µM) against Klebsiella aerogenes; 125 µg/mL (≈ 338 µM) in the experiment with Penicillium chrysogenum [10]; 62.5 µg/mL (≈ 169 µM) against Aspergillus niger [8]; 31.2 µg/mL (≈ 84.4 µM) against Bacillus cereus. In addition, the zone of inhibition at 1000 µg/disc with Bacillus subtilis was found to be 10 mm; in the experiment with Trichoderma viride, 12 mm; in the experiment with Aspergillus niger [4], 10 mm; in the experiment on Penicillium chrysogenum [5] it was 9 mm. Besides, the zone of inhibition at 500 µg/disc was determined as 7 mm with Pseudomonas aeruginosa [1] and 8 mm with Aspergillus niger [3]. Further, the “diameter of the inhibition zone (DIZ)” value in the experiment on Aspergillus fumigatus [2] is “inactive”.
As to `O=C1CCCC2=C1C(c1ccc(Cl)cc1)c1ccc3ccccc3c1N2` (stereo not given), the MIC in the experiment with Aspergillus parasiticus was found to be 31.2 µg/mL (≈ 86.7 µM); against Pseudomonas aeruginosa [9], 62.5 µg/mL (≈ 174 µM); in the experiment with Salmonella typhimurium, 62.5 µg/mL (≈ 174 µM); in the experiment with Aspergillus flavus it was 62.5 µg/mL (≈ 174 µM); with Proteus vulgaris, 125 µg/mL (≈ 347 µM); in the experiment with Staphylococcus, 62.5 µg/mL (≈ 174 µM). Further, the MIC with Lipomyces lipofer was found to be 125 µg/mL (≈ 347 µM); in the experiment with Aspergillus fumigatus [6] it was 62.5 µg/mL (≈ 174 µM); in experiment [7], 125 µg/mL (≈ 347 µM); in the experiment on Klebsiella aerogenes, 125 µg/mL (≈ 347 µM); against Penicillium chrysogenum [10], 125 µg/mL (≈ 347 µM); against Aspergillus niger [8], 62.5 µg/mL (≈ 174 µM). The same molecule came in with an MIC in the experiment on Bacillus cereus of 15.6 µg/mL (≈ 43.4 µM). For the same molecule, the zone of inhibition at 1000 µg/disc in the experiment with Bacillus subtilis is 12 mm; in the experiment with Trichoderma viride, 8 mm; with Aspergillus niger [4], 8 mm; in the experiment on Penicillium chrysogenum [5], 8 mm. The zone of inhibition at 500 µg/disc stood at 7 mm in the experiment on Pseudomonas aeruginosa [1]; 8 mm in the experiment on Aspergillus fumigatus [2] (NCIM 902, 72 h, read-out: DIZ); 8 mm in the experiment with Aspergillus niger [3].
For the molecule `O=C1CCCC2=C1C(c1ccc(O)cc1)c1ccc3ccccc3c1N2` (stereo not given), the MIC in the experiment on Aspergillus parasiticus came out at 15.6 µg/mL (≈ 45.7 µM); with Pseudomonas aeruginosa [9] it was 125 µg/mL (≈ 366 µM); against Salmonella typhimurium it was 125 µg/mL (≈ 366 µM); in the experiment with Aspergillus flavus, 125 µg/mL (≈ 366 µM); in the experiment with Proteus vulgaris it was 125 µg/mL (≈ 366 µM); against Staphylococcus, 62.5 µg/mL (≈ 183 µM). Further, the MIC in the experiment on Lipomyces lipofer is 62.5 µg/mL (≈ 183 µM); in [7], 125 µg/mL (≈ 366 µM); with Klebsiella aerogenes, 62.5 µg/mL (≈ 183 µM); in the experiment on Penicillium chrysogenum [10] it was 125 µg/mL (≈ 366 µM); in the experiment with Aspergillus niger [8], 62.5 µg/mL (≈ 183 µM). Besides, the zone of inhibition at 1000 µg/disc in the experiment with Bacillus subtilis is 11 mm; in the experiment on Trichoderma viride, 11 mm; in the experiment with Aspergillus niger [4], 9 mm; in the experiment with Penicillium chrysogenum [5], 10 mm. The zone of inhibition at 500 µg/disc was 7 mm in the experiment on Pseudomonas aeruginosa [1] and 9 mm in the experiment with Aspergillus niger [3]. For the same molecule, the “diameter of the inhibition zone (DIZ)” value in the experiment on Aspergillus fumigatus [2] was “inactive”.
